Screening data from PubChem.
The list is not random: actives were taken first. Their share in the collection is about 1.8%.
DDE Tn6 FP inh = disrupts Tn6 cyclic peptide binding to fibrin D-Dimer-E complex; P02675; inhibition, % at 8.3 µM; 370,000 compounds, 0.21% hits; Fibrin DD(E) TRITC-Tn6 fluorescence polarization displacement;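 active = inhibition above a per-campaign cutoff: mean of compounds within control limits plus 3 SD, cut at about 15% in these data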;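 also: 0% = median of all compound wells on the plate and 100% = blocking peptide control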
Target sequence (P02675 whole entry, looked up): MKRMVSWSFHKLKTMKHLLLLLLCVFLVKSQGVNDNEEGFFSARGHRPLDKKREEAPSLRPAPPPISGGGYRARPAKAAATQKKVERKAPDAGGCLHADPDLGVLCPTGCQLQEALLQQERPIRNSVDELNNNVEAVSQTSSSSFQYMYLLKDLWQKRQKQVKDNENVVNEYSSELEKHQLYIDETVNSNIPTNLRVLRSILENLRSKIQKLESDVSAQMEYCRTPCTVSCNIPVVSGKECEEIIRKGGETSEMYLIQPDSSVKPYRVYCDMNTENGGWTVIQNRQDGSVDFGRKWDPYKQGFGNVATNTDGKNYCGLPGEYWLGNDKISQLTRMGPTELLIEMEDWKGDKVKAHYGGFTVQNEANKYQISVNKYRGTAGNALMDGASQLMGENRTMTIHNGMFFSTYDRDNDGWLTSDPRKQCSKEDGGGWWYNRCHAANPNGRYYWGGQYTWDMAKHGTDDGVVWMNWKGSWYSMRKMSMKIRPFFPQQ
CAL PDZ FP-1 = inhibitors of human CAL PDZ peptide binding; Q9HD26; purified CAL PDZ, TMR-peptide fluorescence polarization, 1 h; inhibition, % at 24.9 µM; 300,000 compounds, 0.92% hits;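 active = mean inhibition of at least 30% with at least half of replicates also reaching 30%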;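 also: 0% = DMSO neutral control and 100% = excess unlabeled competitor peptide PRC23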
CAL PDZ FP-2 = human CAL PDZ-peptide interaction inhibition; Q9HD26; purified CAL PDZ, TMR-peptide fluorescence polarization, 1 h; inhibition, % at 20 µM; AID 504414; 330,000 compounds, 0.02% hits;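 active = highest replicate inhibition of at least 40%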;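 also: plate controls were DMSO neutral control wells for no effect and unlabeled competitor peptide control wells for full effect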
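Control set: unlabelled peptide and DMSO controls / Material: purified CerCALP PDZ construct / Timing: 1 h incubation at room temperature before polarization reading / Doses: 20 µM, one dose / Detection: fluorescence polarization (mP)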
DDE Tn7 FP inh = disrupts Tn7 cyclic peptide binding to fibrin D-Dimer-E complex; inhibition, % at 8.3 µM; 370,000 compounds, 0.13% hits; AID 720508; FP displacement of FITC-Tn7 peptide from fibrin DD(E); 0% = median of compound wells per plate;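 active = inhibition above the mean of compounds falling within the control limits plus 3 SD of them, cut at about 14% in these data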;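 also: 0% = plate median of compound wells and 100% = 10 µM Aha-Tn7 peptide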
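Assay system: human fibrin DD(E). Input: DD(E) 2 µM final. Medium: Tris buffer with calcium and detergent, pH 7.8. Compound dosing: single point at 8.3 µM. Timing: 10 min plus 3 h, room temperature. Technique: fluorescence polarization of the labelled Tn7 tracer. Read-out: percent inhibition. Replicates: singlicate testing.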
ARNT-TACC3 inh = disruptors of human ARNT/TACC3 interaction | Q9Y6A5 | AlphaScreen His-ARNT PAS-B/GST-TACC3 binding, luminescence; TACC3 fragment carries E629A point mutation | inhibition, % at 9.99 µM | 390,000 compounds, 0.66% hits;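 active = mean inhibition of replicates at least 50% and at least half of replicates each reaching 50%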;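 also: 0% = complete ARNT plus TACC3 wells and 100% = ARNT alone without TACC3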
GRK2 aptamer HTS = blocks RNA aptamer binding to human GRK2 | bead flow cytometry, FAM-aptamer displacement from GRK2 | inhibition of aptamer binding, % at 10 µM | 330,000 compounds, 0.59% hits;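 active = inhibition of aptamer binding above 40%, roughly 3 SD of noise, on plates passing a quality check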;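 also: median bead fluorescence of bound FAM aptamer so fluorescent compounds give negative values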
GRK2 CP1 = confirmation of human GRK2 inhibitors displacing RNA aptamer. shares compounds with GRK2 aptamer HTS. bead-bound GRK2, FAM-aptamer displacement, flow cytometry. aptamer displacement, % at 10 µM. 2,000 compounds, 4% hits;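 active = aptamer displacement above 40%, near three times the noise of non-fluorescent compounds, on plates passing quality checks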;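 also: negative values mostly reflect intrinsic compound fluorescence rather than true enhancement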
Aptamer quench SP = quenches fluorescent RNA aptamer, GRK2 hit artifact; shares compounds with GRK2 aptamer HTS; Carboxyfluorescein RNA aptamer on beads, flow cytometry quenching; active compounds read low; 2,000 tested, under 10 active; fluorescence response (% of DMSO), % at 10 µM; AID 504580;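 active = compounds that quench the bead-bound fluorescent RNA probe, cutting fluorescence to under half of the solvent control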;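 also: counterscreen run without GRK2 so only probe quenching by compound is measured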
GRK2 CP2 = confirmation of human GRK2 inhibitors binding RNA aptamer site | shares compounds with GRK2 aptamer HTS | bead-bound GRK2, FAM-aptamer displacement, flow cytometry | inhibition of aptamer binding, % at 10 µM | 360 tested, under 10 active;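 active = inhibition of aptamer binding above 40%, about triple the noise seen with nonglowing compounds, on plates passing quality control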;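 also: negative values mostly come from compounds that fluoresce themselves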
FAM quench SP = aptamer fluorescence quenching in GRK2 counter-screen; fluorescence response vs DMSO, % at 10 µM; shares compounds with GRK2 aptamer HTS; AID 588494; 360 tested, under 10 active; carboxyfluorescein RNA aptamer beads, flow cytometry quenching; active compounds read low;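 active = response vs DMSO under 50%, meaning signal dropped by over half, treated as fluorescence quencher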;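 also: labelled aptamer on streptavidin beads without GRK2 as a quench counter-screen; 100% = bead fluorescence of DMSO wells and lower means quenching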
Numbers without * were called inactive; . = not tested or not shown.

SMILES	DDE Tn6 FP inh	CAL PDZ FP-1	CAL PDZ FP-2	DDE Tn7 FP inh	ARNT-TACC3 inh	GRK2 aptamer HTS	GRK2 CP1	Aptamer quench SP	others
C=CCN1C(=O)c2ccc(C(=O)N(CCC)CC(=O)Nc3ccccc3C)cc2C1=O	6	-4	-2	3	12	99*	3	96
CCC(Oc1ccccc1)C(=O)Nc1nnc(S(=O)(=O)Nc2ccccc2)s1 (stereo not drawn)	4	.	0	-3	19	49*	-3	104
O=C([C@H]1[C@H](CO)[C@H]2Cn3c(ccc(C4=CCCC4)c3=O)[C@@H]1N2C(=O)c1ccccc1)N1CCOCC1	.	.	.	.	6	.	.	.
O=C(c1ccccc1C(=O)N1CCN(c2ccccc2F)CC1)N1CCN(c2ccccc2F)CC1	1	-4	0	-1	-5	77*	3	97
COc1ccc(C(=O)CCC(=O)N2CCN(c3cc(C)ccc3C)CC2)cc1	3	-2	-3	2	1	87*	1	99
CN1CCN(CCCN(Cc2cccs2)C(=S)Nc2ccc(Cl)cc2)CC1	-4	7	-2	-3	8	2	.	.
O=C(C1CCN(S(=O)(=O)c2cccc3cccnc23)CC1)N1CCN(Cc2ccccc2)CC1	3	-3	-2	6	6	23	.	.
CCCn1c2ccccc2c2cn[nH]c(=O)c21	1	-6	-1	-5	1	18	0	99
O=c1nc(Nc2ccc(Br)cc2)sc2ccc([N+](=O)[O-])cc12	-12	-1	-2	-4	-5	42*	-22	98
CCC1Sc2ccc(S(=O)(=O)CCC(=O)N3CCc4ccccc43)cc2NC1=O (stereo not drawn)	6	0	-1	1	41	57*	3	97	GRK2 CP2=1;FAM quench SP=104
CCCNC(=O)Nc1ccc2c(c1)OC[C@@H](C)N(CCC(F)(F)F)C[C@H](C)[C@H](OC)CN(C)C2=O	.	.	.	.	-2	.	.	.
CC(=O)N1[C@@H]2Cn3c(cccc3=O)[C@H]1[C@@H](C(=O)N1CCc3ccccc3C1)[C@@H]2CO	.	.	.	.	15	.	.	.
CCCNC(=O)[C@@H]1[C@@H](CO)[C@@H]2Cn3c(ccc(-c4ccc(F)cc4)c3=O)[C@H]1N2C	.	.	.	.	-4	.	.	.
COc1cc([N+](=O)[O-])cc2sc(NC(C)=O)nc12	-1	3	0	-7	-36	66*	0	95
O=C(c1ccc(Cl)c(S(=O)(=O)N2CCc3ccccc3C2)c1)N1CCN(c2ccccc2)CC1	1	-4	-1	-6	4	0	0	102
O=C(NC1CC1)c1cccc(NC(=O)c2cnn(-c3ccccc3)n2)c1	6	1	-1	3	3	4	-1	94
C/C(=N\NC(=O)C1CCCC1)c1ccc(Cl)cc1Cl	3	.	0	-1	.	0	.	.
Cc1nnc(SCC(=O)Nc2ccc(S(N)(=O)=O)cc2)n(N)c1=O	-4	-5	0	1	21	30	-6	100
Cn1c(=O)c2c(ncn2CC(=O)N2CCc3ccccc3C2)n(C)c1=O	-4	1	0	1	4	58*	2	102
Cc1ccc(NC(=O)CCNS(=O)(=O)c2ccccc2)cc1S(=O)(=O)N1CCOCC1	3	-2	-1	-3	20	1	.	.
CCCCNC(=O)CN1C(=O)NC2NC(=O)NC21 (stereo not drawn)	1	.	-1	4	-5	98*	3	97
CCOC(=O)Cc1cc(=O)n2[nH]c(C)c(-c3ccc(Cl)cc3)c2n1	7	0	-3	-4	11	5	.	.
S=C(Nc1ccccc1)N1CCOCCOCCN(C(=S)Nc2ccccc2)CCOCCOCC1	-10	-2	0	0	12	0	.	.
Cc1c(C(=O)O)cccc1-n1c(C)cc(/C=N/NC(=O)c2cc3ccccc3o2)c1C	8	-1	-3	6	11	50*	3	136
COc1ccc(/C=N/Nc2ncc(Br)cn2)c(OC)c1	1	5	-14	11	-1	45*	25	99
SMILES	DDE Tn6 FP inh	CAL PDZ FP-1	CAL PDZ FP-2	DDE Tn7 FP inh	ARNT-TACC3 inh	GRK2 aptamer HTS	GRK2 CP1	Aptamer quench SP	others
CCn1cc(C(=O)NC(C)C)c(=O)c2cc(F)c(N3CCN(C(=O)c4ccco4)CC3)cc21	14	-4	-5	3	6	88*	-1	102
CCCCCCn1c(=O)n2n(c1=O)[C@@H]1CN(S(=O)(=O)c3ccc(C)cc3)C[C@]1(O)[C@@H](OC(=O)NCc1ccc(OC)c(OC)c1)C2	-8	.	.	0	.	.	.	.
O=C(/C=C/c1cccc(Br)c1)OCC(=O)N1CCN(c2ccccc2)CC1	-1	-2	0	-2	0	76*	1	99
C[n+]1c2n(c3ccccc31)N=C(c1cc(C(C)(C)C)c(O)c(C(C)(C)C)c1)CS2	2	-5	-13	-8	.	64*	-1	101
CCOC(=O)C1(COCc2ccccc2)CCCCC1=O (stereo not drawn)	2	.	.	3	.	.	.	.
NC(=O)C1CCCN1S(=O)(=O)c1ccc2ccccc2c1 (stereo not drawn)	-3	-1	-3	5	.	0	.	.
O=C(O)c1cccc(OCCN2CCCC2=O)c1	4	.	0	4	-2	0	.	.
C[C@@H]1CN([C@H](C)CO)C(=O)c2cc(NC(=O)Cc3ccccc3)ccc2O[C@@H](C)CCCCO[C@@H]1CN(C)Cc1ccc(C(F)(F)F)cc1	.	.	.	.	2	.	.	.
CC[n+]1ccc(C[n+]2ccccc2)c2ccccc21	-4	1	-1	-10	5	54*	3	95
Cc1occc1C(=O)N/N=C/C(Br)=C/c1ccccc1	-4	-2	-5	-5	10	39	1	94
COc1ccc(CNC(=O)COC(=O)c2ccc3c(c2)OCCO3)cc1	3	-5	1	6	-1	58*	-4	104
C[C@H]1CN([C@@H](C)CO)C(=O)c2cccc(NS(=O)(=O)c3ccc(Cl)cc3)c2O[C@H]1CN(C)C(=O)Nc1ccc2c(c1)OCO2	.	.	.	.	19	.	.	.
COC(=S)Nc1cccc(C(F)(F)F)c1	2	-1	0	-1	4	1	.	.
COC(CNC(=O)[C@H](Cc1c[nH]c2ccccc12)NC1(C(=O)NCc2ccccc2)CCCCC1)OC	3	.	.	-6	.	.	.	.
